Laboratory results taken from ChEMBL document CHEMBL1155286, “Second generation of 2H-benzimidazole 1,3-dioxide derivatives as anti-trypanosomatid agents: synthesis, biological evaluation, and mode of action studies” (Eur J Med Chem, 2009).
pIC50: −log10 of the molar value. Activity calls are given as the source filed them. The calls are words filed in the database; no cut-off is given here.

Experiments:
J774 = assay: Cytotoxicity against mouse J774 cells at 100 uM relative to 5-((hydroxyimino)methyl)-2,2-dimethyl-2H-benzo[d]imidazole 1,3-dioxide; assay type: cell-based; settings: j774, 100 µM
[1] = Cytotoxicity against mouse J774 cells; assay type: cell-based; settings: read-out: ID50 (the source's name)
[2] = Selective index, ratio of ID50 for mouse J774 cells to ID50 for Trypanosoma cruzi Tulahuen 2
[3] = Selective index, ratio of ID50 for mouse J774 cells to ID50 for Leishmania braziliensis LTB300
Leishmania braziliensis [4] = assay: Antiparasitic activity against Leishmania braziliensis MHOM/BR/00/LTB300 after 5 days by MTT assay; assay type: functional; settings: MHOM/BR/00/LTB300, 120 h, read-out: ID50
Summary of the method: (§1)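 Epimastigotes (T. cruzi strains, BHI-Tryptose + 5% FBS, 28 °C) or L. braziliensis LTB300 promastigotes (axenic RPMI + 5% FBS, 28 °C) from exponential culture in 24-well plates; compounds from DMSO stock added for 5 days. Washed in PBS, 0.4 mg/mL MTT at 37 °C for 3 h, formazan dissolved in DMSO, OD595 read. Triplicate per concentration, six growth controls; 1.0–50.0 μM dose-response, ID50 = concentration reducing absorbance ratio to 50%; three independent experiments.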

Trypanosoma cruzi [5] = assay: Antitrypanosomal activity against Trypanosoma cruzi Colombiana assessed as parasitic cytotoxicity at 25 uM after 5 days by MTT assay; assay type: functional
Summary of the method: (§2)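 Single 25 μM dose for 5 days on exponential-phase epimastigotes in BHI-Tryptose + 5% FBS, 24-well plates; MTT 0.4 mg/mL, 3 h at 37 °C after PBS wash, formazan in DMSO, OD595. PCyt = [[…] (ODd − ODdm)/(ODc − ODcm)] × 100 with medium-only blanks, compound-in-medium blanks and growth controls; three independent experiments.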

Trypanosoma cruzi [6] = assay: Antitrypanosomal activity against Trypanosoma cruzi Tulahuen 2 epimastigotes assessed as inhibition of parasite growth after 5 days; assay type: functional; settings: for pIC50: Trypanosoma cruzi, Tulahuen 2, 120 h, read-out: ID50 (the source's name)
Summary of the method: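 Stationary-phase (10-day) Tulahuen 2 epimastigotes inoculated at 1×10^6 cells/mL in BHI-Tryptose + 5% FBS, 28 °C, drug added from DMSO stock (final DMSO ≤0.4%; control 0.4% DMSO). Growth followed as A600; inhibition from day-5 vs day-0 absorbance relative to control. ID50 = concentration reducing absorbance ratio to 50%; three independent experiments.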

Trypanosoma cruzi [7] = assay: Antitrypanosomal activity against Trypanosoma cruzi Y epimastigotes after 5 days by MTT assay; assay type: functional; settings: 120 h, read-out: ID50; summary of the method: as §1
Trypanosoma cruzi [8] = assay: Antitrypanosomal activity against Trypanosoma cruzi CL Brener epimastigotes assessed as parasitic cytotoxicity at 25 uM after 5 days by MTT assay; assay type: functional; summary of the method: as §2
Trypanosoma cruzi [9] = assay: Antitrypanosomal activity against Trypanosoma cruzi Colombiana after 5 days by MTT assay; settings: 120 h, read-out: ID50
Trypanosoma cruzi [10] = assay: Antitrypanosomal activity against Trypanosoma cruzi CL Brener epimastigotes after 5 days by MTT assay; assay type: functional; settings: 120 h, read-out: ID50; summary of the method: as §1
Trypanosoma cruzi [11] = assay: Inhibition of Mitochondrial dehydrogenase in Trypanosoma cruzi Y epimastigotes at 20 uM after 30 to 240 mins by MTT dye reduction assay in relative to control
Summary of the method: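 Y-strain epimastigotes, 10^6 per well in 500 µL, 20 μM compound, 28 °C for 30–240 min with time-matched untreated controls. MTT (50 µL of 5 mg/mL) added for 4 h more, stopped with acidic isopropanol, A570 read; activity expressed as % of untreated parasites.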

Trypanosoma cruzi [12] = assay: Decrease of glucose uptake in Trypanosoma cruzi Y epimastigotes after 4 hrs relative to control; assay type: functional, organism-based
Summary of the method: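 Y-strain epimastigotes (80×10^6/mL) washed and resuspended in PBS with 1 mM glucose, exposed 4 h to 20 μM compound from DMSO. Parasite-free supernatant refluxed 1 h with Benedict's reagent; remaining glucose quantified at 700 nm against a calibration curve.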

Leishmania braziliensis [13] = assay: Inhibition of Mitochondrial dehydrogenase in Leishmania braziliensis MHOM/BR/00/LTB300 at 20 uM after 30 to 240 mins by MTT dye reduction assay in relative to control
Trypanosoma cruzi [14] = assay: Reduction of end products excretion levels in Trypanosoma cruzi Y epimastigotes after 2 days by [1H]NMR method; assay type: functional, organism-based
Summary of the method: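 Y-strain epimastigotes treated 2 days with 5 μM compound; culture centrifuged 1500 g, 10 min, 4 °C, parasite-free supernatant stored at −20 °C. Supernatant plus DMF internal standard and D2O run by 1H NMR with water suppression; metabolite peaks confirmed by spiking and standards, compared to untreated and parasite-free medium.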

Trypanosoma cruzi [15] = assay: Antitrypanosomal activity against Trypanosoma cruzi CL Brener trypomastigotes infected in Vero cells assessed as parasite lysis at 10 uM after 2 hrs relative to untreated control; assay type: functional
Summary of the method: (§3)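 Cell-culture trypomastigotes released from infected Vero cells (37 °C, 5% CO2, 5–7 days), collected by centrifugation and allowed 4 h at 37 °C to swim off. Supernatant parasites exposed to 10.0–50.0 μM for 2–26 h; lysis counted in a Neubauer chamber relative to untreated parasites; three independent experiments.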

Trypanosoma cruzi [16] = assay: Antitrypanosomal activity against Trypanosoma cruzi CL Brener trypomastigotes infected in Vero cells assessed as parasite lysis at 10 uM after 3 hrs relative to untreated control; assay type: functional; summary of the method: as §3
Trypanosoma cruzi [17] = assay: Antitrypanosomal activity against Trypanosoma cruzi CL Brener trypomastigotes infected in Vero cells assessed as parasite lysis at 10 uM after 22 hrs relative to untreated control; assay type: functional; summary of the method: as §3
Trypanosoma cruzi [18] = assay: Antitrypanosomal activity against Trypanosoma cruzi CL Brener trypomastigotes infected in Vero cells assessed as parasite lysis at 10 uM after 26 hrs relative to untreated control; assay type: functional; summary of the method: as §3

Structure (SMILES) | Activity (J774) [%] | CC50 [1] [µM] | Ratio [2] | Ratio [3] | pIC50 (Leishmania braziliensis [4]) | Activity (Trypanosoma cruzi [5]) [%] | pIC50 (Trypanosoma cruzi [7]) | Activity (Trypanosoma cruzi [8]) [%] | pIC50 (Trypanosoma cruzi [6]) | other results
COc1ccc(CC2(C)[N+]([O-])=c3ccccc3=[N+]2[O-])cc1 | 0.32 | > 400 | 8 | >11.4 | 4.46 | 30.8 |  |  |  | ID50 (Trypanosoma cruzi [6]): > 50 µM
CC1(C)[N+]([O-])=c2cc(Cl)c(Cl)cc2=[N+]1[O-] | 0.87 | 100 | 6.9 | 9.9 | 5.00 | 94.4 | 5.00 | 88.3 | 4.84 | 
CC1CS(=O)(=O)CCN1/N=C/c1ccc([N+](=O)[O-])o1 (centres undefined) [NIFURTIMOX] |  | 346 | 44.9 |  |  | 87 | 5.01 | 90 | 5.11 | pIC50 (Trypanosoma cruzi [9]): 5.47; pIC50 (Trypanosoma cruzi [10]): 5.31; Activity (Trypanosoma cruzi [11]): inactive; Activity (Trypanosoma cruzi [12]): inactive
[O-][N+]1=c2ccc(/C=N/O)cc2=[N+]([O-])C12CCCC2 | 0.82 | 130 | 6.6 | 4.9 | 4.57 | 29 | 5.24 | 65.6 | 4.70 | 
[O-][N+]1=c2cc(Cl)c(Cl)cc2=[N+]([O-])C12CCCC2 | 1.65 | 39 | 3.3 | 7.2 | 5.27 | 60.9 | 5.28 | 67.1 | 4.92 | 
CC1(C)[N+]([O-])=c2ccc(/C=C/c3ccc(Cl)cc3)cc2=[N+]1[O-] | 1.48 | 52 | 6.4 |  |  |  |  |  | 5.09 | 
[O-][N+]1=c2ccccc2=[N+]([O-])C12CCCC2 | 0.75 | > 400 | >42.1 | >111.1 | 5.44 | 94.8 | 5.19 | 83.7 | 5.02 | 
CC1(C)[N+]([O-])=c2ccc(Cl)cc2=[N+]1[O-] | 1.74 | 38 | 3.8 |  |  |  |  |  | 5.00 | 
Cc1ccc2c(c1)=[N+]([O-])C(C)(C)[N+]=2[O-] |  |  |  |  | 4.52 | 35.1 | 5.48 | 61.4 | 5.29 | Activity (Trypanosoma cruzi [11]): inactive; Activity (Leishmania braziliensis [13]): inactive; Activity (Trypanosoma cruzi [12]): inactive; Activity (Trypanosoma cruzi [14]): Active
Cc1c(Sc2ccccc2)[n+]([O-])c2cc(Cl)c(Cl)cc2[n+]1[O-] |  |  |  |  |  |  |  |  |  | Activity (Trypanosoma cruzi [11]): Active
CC1(Cc2ccccc2)[N+]([O-])=c2ccccc2=[N+]1[O-] | 0.46 | 302 | <6 | 14.6 | 4.68 | 18.6 |  | 47 | < 4.30 | 
CCCCCC1(C)[N+]([O-])=c2ccccc2=[N+]1[O-] | 0.01 | 233 | 43.1 | <4.7 | < 4.30 | 77.1 |  | 88.2 | 5.27 | 
CC1(C)[N+]([O-])=c2ccc(/C=C/c3ccc4c(c3)OCO4)cc2=[N+]1[O-] | 1.37 | 58 | 18.7 |  |  |  |  |  | 5.51 | 
[O-][N+]1=c2ccc(Br)cc2=[N+]([O-])C12CCCC2 | 0.82 | 100 | 6.1 | 3.7 | 4.57 | 83.8 | 5.46 | 91.5 | 4.79 | Activity (Trypanosoma cruzi [11]): inactive; Activity (Leishmania braziliensis [13]): Active; Activity (Trypanosoma cruzi [12]): Active; Activity (Trypanosoma cruzi [14]): Active; Activity (Trypanosoma cruzi [15]): 0%; Activity (Trypanosoma cruzi [16]): 35%; Activity (Trypanosoma cruzi [17]): 16%; Activity (Trypanosoma cruzi [18]): 16%
O=C(Cn1ccnc1[N+](=O)[O-])NCc1ccccc1 [BENZNIDAZOLE] |  |  |  |  |  |  |  |  | 5.13 | Activity (Trypanosoma cruzi [11]): Active
CC1(Cc2ccc(Cl)cc2)[N+]([O-])=c2ccccc2=[N+]1[O-] | 1.42 | 55 | 1.4 |  |  |  |  |  | 4.40 | 
CC1(C)[N+]([O-])=c2ccc(/C=N/O)cc2=[N+]1[O-] |  | 77 | 6.2 | <1.5 | < 4.30 | 21.7 | 4.79 | 46.6 |  | pIC50 (Trypanosoma cruzi [10]): < 4.40
COc1ccc2c(c1)=[N+]([O-])C1(CCCC1)[N+]=2[O-] | 0.89 | 100 | 4 | <2 | < 4.30 | 17.3 | 5.31 | 62.6 | 4.60 | 
CCCCCCCCCCCCCCCCOP(=O)([O-])OCC[N+](C)(C)C [MILTEFOSINE] |  | 136 |  | 15.1 | 5.05 |  |  |  |  | Activity (Leishmania braziliensis [13]): Active
CC1(Cc2ccc([N+](=O)[O-])cc2)[N+]([O-])=c2ccccc2=[N+]1[O-] | 0.47 | 122 | 14.5 |  |  |  |  |  | 5.08 | 
